ChEMBL document CHEMBL1122273, “5-sulfamoylorthanilic acids, a sulfonamide series with salidiuretic activity” (J Med Chem, 1983)

Columns and labels:
Canis familiaris [1] = experiment: Diuretic activity in the dog (2 animals/dose) at (dose 12.5 mg/Kg), when administered perorally; assay type: functional, Canis lupus familiaris, Urine
Procedure, shortened: (§1)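 Trained male beagles, fasted 24 h with tap water ad libitum. Bladder emptied by catheter, then 20 mL/kg tap water by stomach tube, with 4 mL/kg water at each hourly catheterization up to 8 h. The first 2 h of urine served as control. Oral dosing came after the second catheterization, and 1–6 h urine was pooled. Na⁺ and K⁺ were measured by flame photometry, Cl⁻ argentometrically, in mequiv/kg.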

[2] = It is the ratio, measured as saluretic activity in the dog as concentration of Na+ in urinary excretion (dose 12.5 mg/kg, p.o.) to that of K; assay type: functional, Urine; conditions: route oral; procedure, shortened: as §1
Canis familiaris [3] = experiment: Urinary excretion collected at 7-24 hr time after oral administration in dog (four animals per dose) at dose 1.56 mg/kg.; assay type: functional, Canis lupus familiaris, Urine
Procedure, shortened: (§2)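 Trained male beagles, four per dose, fasted 24 h with tap water ad libitum. After bladder emptying, given 20 mL/kg tap water by stomach tube, then 4 mL/kg at each hourly catheterization; 2 h control collection, then oral dosing. Urine volume and Na⁺ (flame photometry) reported for 1–6, 7–24 and 1–24 h post-dose periods.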

Canis familiaris [4] = experiment: Saluretic activity in the dog measured as concentration of Na+ in urinary excretion (2 animals/dose) at (dose 12.5 mg/Kg, perorally); assay type: functional, Canis lupus familiaris, Urine
Procedure, shortened: (§3)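 Male beagles trained to rest on a table and to accept stomach tube and catheter. Food withdrawn 24 h before, tap water ad libitum. Bladder emptied by catheter, then 20 mL/kg tap water by stomach tube. Catheterized hourly up to 8 h with 4 mL/kg water orally each time; first 2 h urine served as control. Oral dosing after second catheterization. Pooled 1–6 h urine; Na⁺/K⁺ by flame photometry, Cl⁻ argentometrically.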

Rattus norvegicus = organism: Rattus norvegicus; experiment: Effect on (GFR) glomerular filtration rate in rats in comparison to furosemide activity
Canis familiaris [5] = experiment: sodium excretion collected at 1-24 hr time after oral administration in dog (four animals per dose) at dose 0.39 mg/kg.; assay type: functional, Canis lupus familiaris; procedure, shortened: as §2
[6] = It is the ratio, measured as saluretic activity in the dog as concentration of Cl- in urinary excretion (dose 1.56 mg/Kg, perorally) to that of (Na+)+K+); assay type: functional, Urine; procedure, shortened: as §1
Canis familiaris [7] = experiment: urinary excretion collected at 7-24 hr time after oral administration in dog (four animals per dose) dosed at 0.39 mg/kg.; assay type: functional, Canis lupus familiaris, Urine
[8] = It is the ratio, measured as saluretic activity in the dog as concentration of Na+ in urinary excretion (dose 1.56 mg/Kg, po) to that of K; assay type: functional, Urine; procedure, shortened: as §1
Canis familiaris [9] = experiment: sodium excretion collected at 7-24h time after oral administration in dog (four animals per dose) dosed at 0.05 mg/kg.; assay type: functional, Canis lupus familiaris
Procedure, shortened: (§4)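 Trained male beagles, four per dose, fasted 24 h with tap water ad libitum. The bladder was emptied by catheter, then 20 mL/kg tap water was given by stomach tube. Dogs were catheterized hourly with 4 mL/kg water orally each time, and the first 2 h served as control. Compound was given orally after the second catheterization. Urine volume and flame-photometric Na⁺ were measured over 1-6, 7-24 and 1-24 h.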

Canis familiaris [10] = experiment: Saluretic activity in the dog measured as concentration of Na+ in urinary excretion (2 animals/dose) at (dose 0.025 mg/Kg, perorally); assay type: functional, Canis lupus familiaris, Urine; procedure, shortened: as §3
Canis familiaris [11] = experiment: urinary excretion collected at 1-24 hr time after oral administration in dog (four animals per dose) dosed at 3.12 mg/kg.; assay type: functional, Canis lupus familiaris, Urine; procedure, shortened: as §4
Canis familiaris [12] = experiment: sodium excretion collected at 1-6 hr time after oral administration in dog (four animals per dose) dosed at 0.39 mg/kg.; assay type: functional, Canis lupus familiaris; procedure, shortened: as §2
Canis familiaris [13] = experiment: urinary excretion collected at 1-6 hr time after oral administration in dog (four animals per dose) dosed at 3.12 mg/kg.; assay type: functional, Canis lupus familiaris, Urine

Row | SMILES | Diuretic activity (Canis familiaris [1]) [ml kg-1 6hr-1] | Ratio [2] | Urinary excretion (Canis familiaris [3]) [mL/kg] | Saluretic activity (Canis familiaris [4]) [m equiv 6hr-1 kg-1] | GFR (Rattus norvegicus) [L/h/kg] | Na+ excretion (Canis familiaris [5]) [mequiv/kg] | Ratio [6] | Urinary excretion (Canis familiaris [7]) [mL/kg] | Ratio [8] | Na+ excretion (Canis familiaris [9]) [mequiv kg-1] | Saluretic activity (Canis familiaris [10]) [m equiv 6hr-1 kg-1] | Urinary excretion (Canis familiaris [11]) [mL/kg] | Na+ excretion (Canis familiaris [12]) [mequiv kg-1] | Urinary excretion (Canis familiaris [13]) [mL/kg]
1 | NS(=O)(=O)c1cc(S(=O)(=O)[O-])c(NCc2ccco2)cc1Oc1ccccc1.[Na+] | 74.3 | 5.5 | 12.3 | 6.49 | 0.413 | 2.04 | 0.95 | – | – | – | – | – | – | –
2 | CN(c1ccccc1)c1cc(NCc2ccco2)c(S(=O)(=O)[O-])cc1S(N)(=O)=O.[Na+] | – | – | – | – | – | – | – | 20.4 | 4.9 | 0.22 | 0.45 | 102 | 5.26 | 61.2
